Assay [1] relates to Human immunodeficiency virus 1. Description: Antiviral activity against HIV1 LAI infected in human MT2 cells by MTT assay. It is filed as functional, organism-based. Conditions: Human immunodeficiency virus 1, LAI. A digest of the protocol:
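MT-2 human T-lymphoid cells (2 × 10^3) were exposed to 100 TCID50 of HIV-1LAI and cultured in the presence of protease inhibitor. IC50 was determined by MTT assay and reported as the mean of at least two experiments.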
On the technique in general: Tetrazolium dyes change colour on reduction, which living cells bring about.

For assay [2], the target named is T1, Protease (Human immunodeficiency virus 1, UniProt Q9YQ12). Description: Inhibition of HIV1 LAI protease by fluorescence assay.
T1 sequence (Q9YQ12 whole entry): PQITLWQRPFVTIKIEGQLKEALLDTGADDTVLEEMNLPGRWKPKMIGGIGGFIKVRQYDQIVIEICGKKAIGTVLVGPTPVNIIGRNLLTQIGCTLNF
The subject of assay [3] is Human immunodeficiency virus 1. Description: Ratio of EC50 for wild type HIV1 ERS104pre to EC50 for multidrug-resistant HIV1 C harboring L10I/I15V/K20R/L24I/M36I/M46L/I54V/I62V/L63P/K70Q/V82A/L89M protease-encoding region mutant. It counts as functional.
In assay [4] the test system is Human immunodeficiency virus 1. Description: Ratio of EC50 for wild type HIV1 ERS104pre to EC50 for multidrug-resistant HIV1 G harboring L10I/V11I/T12E/I15V/L19I/R41K/M46L/L63P/A71T/V82A/L90M protease-encoding region mutant. It counts as functional.
In assay [5] the test system is Human immunodeficiency virus 1. Description: Antiviral activity against multidrug-resistant HIV1 TM harboring L10I/K14R/R41K/M46L/I54V/L63P/A71V/V82A/L90M/I93L protease-encoding region mutant infected in human PHA-PBMC cells assessed as inhibition of p24 Gag protein production. It is filed as functional, organism-based. Conditions: Human immunodeficiency virus 1, TM. A digest of the protocol: (§1)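 EC50 was determined against each clinical isolate and wild-type HIV-1ERS104pre. Assays were run in duplicate, and values are means (±1 standard deviation) of two or three independent experiments.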

Assay [6] concerns Human immunodeficiency virus 1. The assay is described as follows: Antiviral activity against multidrug-resistant HIV1 G harboring L10I/V11I/T12E/I15V/L19I/R41K/M46L/L63P/A71T/V82A/L90M protease-encoding region mutant infected in human PHA-PBMC cells assessed as inhibition of p24 Gag protein production. It is filed as functional, organism-based. Particulars: Human immunodeficiency virus 1, G. A digest of the protocol: as §1

The subject of assay [7] is Human immunodeficiency virus 1. The assay is described as follows: Antiviral activity against multidrug-resistant HIV1 C harboring L10I/I15V/K20R/L24I/M36I/M46L/I54V/I62V/L63P/K70Q/V82A/L89M protease-encoding region mutant infected in human PHA-PBMC cells assessed as inhibition of p24 Gag protein production. It counts as functional, organism-based. Particulars: Human immunodeficiency virus 1, C. The procedure, abridged: as §1

Assay [8] concerns Human immunodeficiency virus 1. Description: Antiviral activity against wild type HIV1 ERS104pre infected in human PHA-PBMC cells assessed as inhibition of p24 Gag protein production. It is filed as functional, organism-based. Conditions: Human immunodeficiency virus 1, ERS104pre. The procedure, abridged: as §1
Assay [9] relates to Human immunodeficiency virus 1. Description: Ratio of amprenavir EC50 to compound EC50 for wild type HIV-1 ERS104pre. It is filed as functional.
Assay [10] has as its system Human immunodeficiency virus 1. Description: Ratio of EC50 for wild type HIV1 ERS104pre to EC50 for multidrug-resistant HIV1 TM harboring L10I/K14R/R41K/M46L/I54V/L63P/A71V/V82A/L90M/I93L protease-encoding region mutant. It is filed as functional. The procedure, abridged: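 Antiviral EC50 was measured against wild-type HIV-1ERS104pre and against multidrug-resistant isolates. The fold change is the EC50 for each isolate divided by the wild-type EC50. Assays were run in duplicate. Values are means (±1 standard deviation) from two or three independent experiments.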

Assay [11] concerns Human immunodeficiency virus 1. Description: Antiviral activity against HIV1 LAV. Conditions: Human immunodeficiency virus 1, LAV. It is filed as functional, organism-based.
Assay [12] deals with T1, Protease. The assay is described as follows: Inhibition of HIV1 protease.

A word on the IC50: it is the point on the concentration scale where inhibition reaches its midpoint. A low value points to greater potency in that assay. As a reminder, the Ki is a measure of affinity in units of concentration, obtained from inhibition or displacement. `COc1ccc(S(=O)(=O)N(CC(C)C)C[C@@H](O)[C@H](Cc2ccccc2)NC(=O)O[C@H]2CCC[C@H]3O[C@@H]4OCCC[C@@H]4[C@@H]23)cc1` registered an IC50 in [1] of 48 nM. This compound came in with an inhibition constant Ki at Protease [2] of 0.41 nM.
The EC50 is the concentration needed to bring the measured effect to its halfway point. Turning to `COc1ccc(S(=O)(=O)N(CC(C)C)C[C@@H](O)[C@H](Cc2ccccc2)NC(=O)O[C@H]2CCC[C@H]3O[C@@H]4OCC[C@@H]4[C@@H]23)cc1`, the “Ratio EC50” value in assay [3] is given as 2; in assay [4] it was 3; in assay [9] it was 10; in [10] it was 4. Also, the EC50 in assay [5] came out at 16 nM; in assay [6], 12 nM; in [7], 8 nM; in assay [8], 3.6 nM. The same compound had an IC50 in assay [1] of 1.9 nM. For the same compound, the inhibition constant Ki at Protease [2] was determined as 0.01 nM.
As to `COc1ccc(S(=O)(=O)N(CC(C)C)C[C@@H](O)[C@H](Cc2ccccc2)NC(=O)O[C@H]2CO[C@H]3O[C@@H]4OCC[C@@H]4[C@H]32)cc1`, the concentration for half-maximal inhibition (IC50) in assay [11] is 1.8 nM. This compound came in with an inhibition constant (Ki) on Protease [12] of 0.0059 nM.
In assay [1], `COc1ccc(S(=O)(=O)N(CC(C)C)C[C@@H](O)[C@H](Cc2ccccc2)NC(=O)O[C@@H]2CCC[C@@H]3O[C@H]4OCC[C@H]4[C@@H]32)cc1` yielded an IC50 of 240 nM. The affinity on Protease [2], expressed as Ki, was 0.45 nM.
For the compound `CC(C)CN(C[C@@H](O)[C@H](Cc1ccccc1)NC(=O)O[C@H]1CCOC1)S(=O)(=O)c1ccc(N)cc1`, the “Ratio EC50” value in assay [3] amounted to 12; in assay [4], 16; in assay [10], 16. Further, the half-maximal effective concentration (EC50) in [5] amounted to 448 nM; in [7], 325 nM; in [8], 28 nM.
As to `COc1ccc(S(=O)(=O)N(CC(C)C)C[C@@H](O)[C@H](Cc2ccccc2)NC(=O)O[C@H]2COC[C@H]3O[C@@H]4OCC[C@@H]4[C@@H]23)cc1`, the “Ratio EC50” value in assay [3] came to 4; in assay [4] it was 10. For the same compound, the results for the concentration for a half-maximal effect (EC50) in [6], in assay [7] and in assay [8] were 79.5 nM, 32.9 nM and 8.3 nM, respectively. Also, in assay [1], half-maximal inhibition (IC50) was put at 4.5 nM. For the same compound, affinity on Protease [2] was put at a Ki of 0.021 nM.
`COc1ccc(S(=O)(=O)N(CC(C)C)C[C@@H](O)[C@H](Cc2ccccc2)NC(=O)O[C@@H]2CS(=O)(=O)C[C@@H]3O[C@H]4OCC[C@H]4[C@@H]32)cc1` displayed an IC50 in [1] of over 1000 nM. For the same compound, affinity at Protease [2] was put at a Ki of 10.5 nM.
On Protease [2], `COc1ccc(S(=O)(=O)N(CC(C)C)C[C@@H](O)[C@H](Cc2ccccc2)NC(=O)O[C@H]2CC(C)(C)C[C@H]3O[C@@H]4OCC[C@@H]4[C@@H]23)cc1` showed a Ki of 8.8 nM.
The same measure, in the same setting: then `COc1ccc(S(=O)(=O)N(CC(C)C)C[C@@H](O)[C@H](Cc2ccccc2)NC(=O)O[C@@H]2CC(C)(C)C[C@@H]3O[C@H]4OCC[C@H]4[C@@H]32)cc1`, with 139 nM.
`COc1ccc(S(=O)(=O)N(CC(C)C)C[C@@H](O)[C@H](Cc2ccccc2)NC(=O)O[C@@H]2COC[C@@H]3O[C@H]4OCC[C@H]4[C@@H]32)cc1` registered an IC50 in assay [1] of 260 nM. The compound also returned an inhibitory constant (Ki) on Protease [2] of 3.1 nM.
On the same counts, the results for `COc1ccc(S(=O)(=O)N(CC(C)C)C[C@@H](O)[C@H](Cc2ccccc2)NC(=O)O[C@H]2CS(=O)(=O)C[C@H]3O[C@@H]4OCC[C@@H]4[C@@H]23)cc1` are over 1000 nM and 0.6 nM.

For the origin of these results see ChEMBL document CHEMBL2424573 (J Med Chem, 2013).
